Among the data in ChEMBL document CHEMBL1909504, “New series of isoniazid hydrazones linked with electron-withdrawing substituents” (Eur J Med Chem, 2011) are MIC values, retold here.

Common to all, as to format: functional
The subject of test [1] is Mycobacterium tuberculosis. Briefly: Antimycobacterial activity against Mycobacterium tuberculosis CNTC My 331/88 ATCC 27294 after 14 days. The following applies: CNTC My 331/88 ATCC 27294, 336 h. The procedure, abridged:
(§1)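 Sula semi-synthetic medium at 37 °C. Compounds were dissolved in DMSO (max. 5% DMSO in water) and added to the medium at 1000, 500, 250, 125, 62, 31, 16, 8, 4, 2 and 1 μmol L⁻¹. MIC was read after 7, 14 and 21 days of incubation at 37 °C. Strains came from the Czech National Collection of Type Cultures.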

For test [2], the system named is Mycobacterium tuberculosis. Briefly: Antimycobacterial activity against Mycobacterium tuberculosis CNTC My 331/88 ATCC 27294 after 21 days. The following applies: CNTC My 331/88 ATCC 27294, 504 h. In a few lines:
as §1

Test [3] concerns Mycobacterium avium. As to the kind of experiment: Antimycobacterial activity against Mycobacterium avium CNTC My 330/88 after 14 days. The following applies: CNTC My 330/88, 336 h. The procedure, abridged:
as §1

The subject of test [4] is Mycobacterium avium. As to the kind of experiment: Antimycobacterial activity against Mycobacterium avium CNTC My 330/88 after 21 days. The following applies: CNTC My 330/88, 504 h. The procedure, abridged: as §1
For test [5], the system named is Mycobacterium kansasii. As to the kind of experiment: Antimycobacterial activity against Mycobacterium kansasii CNTC My 335/80 after 7 days. The following applies: 168 h. In a few lines:
(§2)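 MIC in Sula semi-synthetic medium at 37 °C. M. kansasii 6509/96 is a clinical isolate; M. kansasii CNTC My 235/80 comes from the Czech national collection. Compounds were dissolved in DMSO (max. 5% DMSO in water) and tested at 1000, 500, 250, 125, 62, 31, 16, 8, 4, 2 and 1 μmol L⁻¹. MIC was read after 7, 14 and 21 days.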

Test [6] has as its system Mycobacterium kansasii. Briefly: Antimycobacterial activity against Mycobacterium kansasii CNTC My 335/80 after 14 days. The following applies: 336 h. In a few lines:
as §2

Test [7] relates to Mycobacterium kansasii. As to the kind of experiment: Antimycobacterial activity against Mycobacterium kansasii CNTC My 335/80 after 21 days. The following applies: 504 h. In a few lines:
as §2

The test system of test [8] is Mycobacterium kansasii. As to the kind of experiment: Antimycobacterial activity against Mycobacterium kansasii 6509/96 isolate after 7 days. The following applies: 6509/96, 168 h. In a few lines: as §2
Test [9] has as its system Mycobacterium kansasii. Briefly: Antimycobacterial activity against Mycobacterium kansasii 6509/96 isolate after 14 days. The following applies: 6509/96, 336 h. In a few lines: as §2
Test [10] relates to Mycobacterium kansasii. As to the kind of experiment: Antimycobacterial activity against Mycobacterium kansasii 6509/96 isolate after 21 days. The following applies: 6509/96, 504 h. In a few lines: as §2

≈ marks a conversion by molar mass, not a printed value.

`O=C(N/N=C/Nc1cccc(O)c1)c1ccncc1`: the MIC was 2 µM (≈ 0.513 µg/mL) in [1]; 2 µM (≈ 0.513 µg/mL) in [2]; 500 µM (≈ 128 µg/mL) in the test with Mycobacterium avium [3]; 500 µM (≈ 128 µg/mL) in the test with Mycobacterium avium [4]; 250 µM (≈ 64.1 µg/mL) with Mycobacterium kansasii [5]; 1000 µM (≈ 256 µg/mL) with Mycobacterium kansasii [6]. In addition, the MIC was found to be 1000 µM (≈ 256 µg/mL) in the test on Mycobacterium kansasii [7], 16 µM (≈ 4.1 µg/mL) in the test with Mycobacterium kansasii [8], 32 µM (≈ 8.2 µg/mL) in the test with Mycobacterium kansasii [9] and 32 µM (≈ 8.2 µg/mL) against Mycobacterium kansasii [10].

For the molecule `O=C(N/N=C/Nc1ccc(O)cc1)c1ccncc1`, the MIC in test [1] was determined as 4 µM (≈ 1.03 µg/mL); in test [2], 8 µM (≈ 2.05 µg/mL); against Mycobacterium avium [3] it was 500 µM (≈ 128 µg/mL); with Mycobacterium avium [4], 500 µM (≈ 128 µg/mL); in the test with Mycobacterium kansasii [5] it was 250 µM (≈ 64.1 µg/mL); against Mycobacterium kansasii [6], 500 µM (≈ 128 µg/mL). Also, the MIC amounted to 500 µM (≈ 128 µg/mL) in the test with Mycobacterium kansasii [7], 32 µM (≈ 8.2 µg/mL) with Mycobacterium kansasii [8], 62.5 µM (≈ 16 µg/mL) in the test on Mycobacterium kansasii [9] and 62.5 µM (≈ 16 µg/mL) in the test with Mycobacterium kansasii [10].

Turning to `COc1cccc(N/C=N/NC(=O)c2ccncc2)c1`, the MIC in test [1] is 2 µM (≈ 0.541 µg/mL); in test [2], 2 µM (≈ 0.541 µg/mL); in the test on Mycobacterium avium [3] it was 500 µM (≈ 135 µg/mL); against Mycobacterium avium [4], 500 µM (≈ 135 µg/mL); with Mycobacterium kansasii [5] it was 250 µM (≈ 67.6 µg/mL); in the test on Mycobacterium kansasii [6] it was 500 µM (≈ 135 µg/mL). Further, the MIC came out at 1000 µM (≈ 270 µg/mL) against Mycobacterium kansasii [7], 16 µM (≈ 4.32 µg/mL) in the test on Mycobacterium kansasii [8], 16 µM (≈ 4.32 µg/mL) in the test with Mycobacterium kansasii [9] and 16 µM (≈ 4.32 µg/mL) in the test with Mycobacterium kansasii [10].

As for `COc1ccc(N/C=N/NC(=O)c2ccncc2)cc1`, the MIC in [1] was 2 µM (≈ 0.541 µg/mL); in test [2], 4 µM (≈ 1.08 µg/mL); in the test with Mycobacterium avium [3], 500 µM (≈ 135 µg/mL); with Mycobacterium avium [4], 500 µM (≈ 135 µg/mL); in the test on Mycobacterium kansasii [5], 250 µM (≈ 67.6 µg/mL); against Mycobacterium kansasii [6] it was 500 µM (≈ 135 µg/mL). For the same molecule, the MIC against Mycobacterium kansasii [7] came out at 1000 µM (≈ 270 µg/mL); against Mycobacterium kansasii [8], 16 µM (≈ 4.32 µg/mL); with Mycobacterium kansasii [9], 16 µM (≈ 4.32 µg/mL); in the test on Mycobacterium kansasii [10], 32 µM (≈ 8.65 µg/mL).

Take `O=C(N/N=C/Nc1ccc(C(F)(F)F)cc1)c1ccncc1`: the MIC stood at 2 µM (≈ 0.617 µg/mL) in test [1]; 2 µM (≈ 0.617 µg/mL) in test [2]; 500 µM (≈ 154 µg/mL) against Mycobacterium avium [3]; 1000 µM (≈ 308 µg/mL) against Mycobacterium avium [4]; 250 µM (≈ 77.1 µg/mL) in the test on Mycobacterium kansasii [5]; 500 µM (≈ 154 µg/mL) with Mycobacterium kansasii [6]. In addition, the MIC with Mycobacterium kansasii [7] amounted to 1000 µM (≈ 308 µg/mL); in the test with Mycobacterium kansasii [8] it was 32 µM (≈ 9.86 µg/mL); against Mycobacterium kansasii [9], 32 µM (≈ 9.86 µg/mL); in the test on Mycobacterium kansasii [10], 32 µM (≈ 9.86 µg/mL).

As for `O=C(N/N=C/Nc1cccc(F)c1)c1ccncc1`, the MIC in test [1] is 1 µM (≈ 0.258 µg/mL); in test [2], 1 µM (≈ 0.258 µg/mL); with Mycobacterium avium [3], 500 µM (≈ 129 µg/mL); against Mycobacterium avium [4] it was 1000 µM (≈ 258 µg/mL); with Mycobacterium kansasii [5], 125 µM (≈ 32.3 µg/mL); against Mycobacterium kansasii [6], 1000 µM (≈ 258 µg/mL). The MIC in the test with Mycobacterium kansasii [7] was greater than 1000 µM; against Mycobacterium kansasii [8], 16 µM (≈ 4.13 µg/mL); in the test with Mycobacterium kansasii [9], 16 µM (≈ 4.13 µg/mL); in the test on Mycobacterium kansasii [10] it was 16 µM (≈ 4.13 µg/mL).

Take `O=C(N/N=C/Nc1ccc(F)cc1)c1ccncc1`: the MIC in test [1] was found to be 1 µM (≈ 0.258 µg/mL); in test [2], 2 µM (≈ 0.517 µg/mL); against Mycobacterium avium [3], 250 µM (≈ 64.6 µg/mL); against Mycobacterium avium [4] it was 500 µM (≈ 129 µg/mL); against Mycobacterium kansasii [5], 250 µM (≈ 64.6 µg/mL); against Mycobacterium kansasii [6], 1000 µM (≈ 258 µg/mL). For the same molecule, the MIC was greater than 1000 µM against Mycobacterium kansasii [7], 8 µM (≈ 2.07 µg/mL) in the test on Mycobacterium kansasii [8], 8 µM (≈ 2.07 µg/mL) against Mycobacterium kansasii [9] and 8 µM (≈ 2.07 µg/mL) against Mycobacterium kansasii [10].

Turning to `O=C(N/N=C/Nc1cccc(Cl)c1)c1ccncc1`, the MIC in test [1] stood at 1 µM (≈ 0.275 µg/mL); in test [2] it was 1 µM (≈ 0.275 µg/mL); in the test with Mycobacterium avium [3], 500 µM (≈ 137 µg/mL); with Mycobacterium avium [4], 1000 µM (≈ 275 µg/mL); against Mycobacterium kansasii [5], 125 µM (≈ 34.3 µg/mL); with Mycobacterium kansasii [6], 500 µM (≈ 137 µg/mL). For the same molecule, the minimal inhibitory concentration (MIC) was determined as 500 µM (≈ 137 µg/mL) in the test with Mycobacterium kansasii [7], 16 µM (≈ 4.4 µg/mL) in the test on Mycobacterium kansasii [8], 16 µM (≈ 4.4 µg/mL) against Mycobacterium kansasii [9] and 16 µM (≈ 4.4 µg/mL) in the test on Mycobacterium kansasii [10].

As to `O=C(N/N=C/Nc1cccc(Br)c1)c1ccncc1`, the MIC in test [1] was determined as 1 µM (≈ 0.319 µg/mL); in [2], 1 µM (≈ 0.319 µg/mL); in the test on Mycobacterium avium [3], 250 µM (≈ 79.8 µg/mL); against Mycobacterium avium [4], 500 µM (≈ 160 µg/mL); in the test with Mycobacterium kansasii [5] it was 250 µM (≈ 79.8 µg/mL); against Mycobacterium kansasii [6], 1000 µM (≈ 319 µg/mL). For the same molecule, the MIC with Mycobacterium kansasii [7] was determined as 1000 µM (≈ 319 µg/mL); in the test with Mycobacterium kansasii [8], 8 µM (≈ 2.55 µg/mL); in the test with Mycobacterium kansasii [9], 8 µM (≈ 2.55 µg/mL); against Mycobacterium kansasii [10], 16 µM (≈ 5.11 µg/mL).

By MIC is commonly meant the lowest concentration that inhibits growth of the organism. Read a low MIC as greater potency.
